Assay results published in ChEMBL document CHEMBL2346655, “Synthesis and in vitro biological evaluation of 2,6,9-trisubstituted purines targeting multiple cyclin-dependent kinases” (Eur J Med Chem, 2013).

What was measured:
[1] = biological target: Cyclin-dependent kinase 7/ cyclin H (Homo sapiens, UniProt P50613); test: Inhibition of CDK7/CyclinH/MAT1 (unknown origin) using (YSPTSPS)2KK as substrate; assay type: protein-complex assay
Method in brief: (§1)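 Buffer was 60 mM HEPES-NaOH pH 7.5, 3 mM MgCl2, 3 mM MnCl2, vanadate, DTT and PEG. Reactions were stopped with H3PO4 and spotted on P-81 paper, which was then washed. Radioactivity was imaged; IC50 taken from dose–response curves.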

[2] = biological target: Cyclin-dependent kinase 5/CDK5 activator 1 (Homo sapiens, UniProt Q00535); test: Inhibition of CDK5/P35 (unknown origin) using histone H1 as substrate; assay type: protein-complex assay
HOS = test: Cytotoxicity against human HOS cells assessed as reduction in number of viable cells after 72 hrs by fluorescence assay; assay type: functional, cell-based
Method in brief: (§2)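 Three-fold compound dilutions tested in triplicate on cultured cells for 72 h. Viable cells detected by adding Calcein AM and reading fluorescence at 485/538 nm (ex/em).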

CCRF-CEM = test: Cytotoxicity against human CEM cells assessed as reduction in number of viable cells after 72 hrs by fluorescence assay; assay type: functional, cell-based; method in brief: as §2
G-361 = test: Cytotoxicity against human G361 cells assessed as reduction in number of viable cells after 72 hrs by fluorescence assay; assay type: functional, cell-based; conditions: G-361, 72 h; method in brief: as §2
HCT-116 = test: Cytotoxicity against human HCT116 cells assessed as reduction in number of viable cells after 72 hrs by fluorescence assay; assay type: functional, cell-based; conditions: HCT-116, 72 h; method in brief: as §2
MCF7 = test: Cytotoxicity against human MCF7 cells assessed as reduction in number of viable cells after 72 hrs by fluorescence assay; assay type: functional, cell-based; conditions: MCF7, 72 h; method in brief: as §2
K562 = test: Cytotoxicity against human K562 cells assessed as reduction in number of viable cells after 72 hrs by fluorescence assay; assay type: functional, cell-based; conditions: K562, 72 h; method in brief: as §2
[3] = biological target: Cyclin-dependent kinase 2/cyclin E1 (Homo sapiens, UniProt P24941); test: Inhibition of CDK2/Cyclin E (unknown origin) expressed in Sf9 cells using histone H1 as substrate
CDK9/cyclin T1 = CDK9/cyclin T1 (Homo sapiens, UniProt P50750); test: Inhibition of CDK9/CyclinT1 (unknown origin) using (YSPTSPS)2KK as substrate; assay type: protein-complex assay; method in brief: as §1
CDK9/cyclin T1, sequence (O60563 whole entry): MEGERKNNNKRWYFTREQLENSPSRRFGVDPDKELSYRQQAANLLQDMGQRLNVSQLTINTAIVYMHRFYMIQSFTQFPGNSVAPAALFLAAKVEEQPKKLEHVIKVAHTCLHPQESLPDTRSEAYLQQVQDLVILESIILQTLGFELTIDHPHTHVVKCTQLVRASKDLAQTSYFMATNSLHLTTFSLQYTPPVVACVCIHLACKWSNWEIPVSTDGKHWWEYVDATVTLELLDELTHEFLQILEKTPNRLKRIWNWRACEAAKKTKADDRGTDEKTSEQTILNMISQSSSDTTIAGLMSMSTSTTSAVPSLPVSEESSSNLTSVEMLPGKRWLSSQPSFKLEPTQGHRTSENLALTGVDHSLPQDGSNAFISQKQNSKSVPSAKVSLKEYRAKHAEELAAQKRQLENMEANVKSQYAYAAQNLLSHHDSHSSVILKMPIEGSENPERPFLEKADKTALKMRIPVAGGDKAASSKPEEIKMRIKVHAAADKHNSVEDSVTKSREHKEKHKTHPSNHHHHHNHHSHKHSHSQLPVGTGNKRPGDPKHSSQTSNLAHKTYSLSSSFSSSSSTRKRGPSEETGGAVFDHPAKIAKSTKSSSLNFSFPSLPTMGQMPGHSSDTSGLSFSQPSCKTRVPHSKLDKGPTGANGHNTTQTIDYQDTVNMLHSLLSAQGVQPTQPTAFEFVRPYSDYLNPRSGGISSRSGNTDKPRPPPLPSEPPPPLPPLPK
CDK9/cyclin T1, sequence (P50750 whole entry): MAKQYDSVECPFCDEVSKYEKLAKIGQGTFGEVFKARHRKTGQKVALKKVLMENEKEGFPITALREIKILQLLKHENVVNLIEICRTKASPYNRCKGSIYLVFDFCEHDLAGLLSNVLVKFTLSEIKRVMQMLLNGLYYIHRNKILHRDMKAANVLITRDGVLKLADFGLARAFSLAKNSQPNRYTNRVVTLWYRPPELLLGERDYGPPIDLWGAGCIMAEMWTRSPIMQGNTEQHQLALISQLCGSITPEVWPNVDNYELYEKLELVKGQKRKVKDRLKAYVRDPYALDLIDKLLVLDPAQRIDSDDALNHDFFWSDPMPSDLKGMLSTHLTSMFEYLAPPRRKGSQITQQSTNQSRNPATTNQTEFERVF

Cyclin-dependent kinase 7/ cyclin H, sequence (P51946 whole entry): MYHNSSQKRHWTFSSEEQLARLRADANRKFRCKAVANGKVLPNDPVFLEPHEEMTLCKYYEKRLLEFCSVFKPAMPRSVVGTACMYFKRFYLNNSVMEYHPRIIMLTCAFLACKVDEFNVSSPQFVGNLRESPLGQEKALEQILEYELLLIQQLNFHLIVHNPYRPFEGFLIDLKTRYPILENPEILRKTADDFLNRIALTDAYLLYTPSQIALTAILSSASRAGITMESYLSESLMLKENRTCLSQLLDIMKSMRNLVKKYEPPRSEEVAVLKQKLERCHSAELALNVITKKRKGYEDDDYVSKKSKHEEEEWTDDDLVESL
Cyclin-dependent kinase 7/ cyclin H, sequence (P50613 whole entry): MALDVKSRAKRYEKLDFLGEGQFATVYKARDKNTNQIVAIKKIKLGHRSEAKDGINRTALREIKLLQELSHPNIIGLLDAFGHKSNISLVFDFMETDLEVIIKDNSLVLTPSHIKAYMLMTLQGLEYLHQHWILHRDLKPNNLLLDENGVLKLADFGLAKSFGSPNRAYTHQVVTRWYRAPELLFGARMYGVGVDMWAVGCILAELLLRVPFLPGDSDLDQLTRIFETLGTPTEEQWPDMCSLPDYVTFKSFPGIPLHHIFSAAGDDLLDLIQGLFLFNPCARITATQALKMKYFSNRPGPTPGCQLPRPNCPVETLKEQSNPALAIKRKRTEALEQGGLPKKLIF
Cyclin-dependent kinase 5/CDK5 activator 1, sequence (Q00535 whole entry): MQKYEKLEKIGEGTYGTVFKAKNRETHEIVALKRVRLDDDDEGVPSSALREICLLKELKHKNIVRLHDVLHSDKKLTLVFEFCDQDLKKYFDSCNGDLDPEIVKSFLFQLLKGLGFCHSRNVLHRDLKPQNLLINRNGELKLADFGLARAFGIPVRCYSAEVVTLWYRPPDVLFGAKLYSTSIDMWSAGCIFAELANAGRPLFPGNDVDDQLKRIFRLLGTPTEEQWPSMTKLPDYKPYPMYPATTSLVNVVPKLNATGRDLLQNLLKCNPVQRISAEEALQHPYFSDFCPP
Cyclin-dependent kinase 5/CDK5 activator 1, sequence (Q15078 whole entry, further chain): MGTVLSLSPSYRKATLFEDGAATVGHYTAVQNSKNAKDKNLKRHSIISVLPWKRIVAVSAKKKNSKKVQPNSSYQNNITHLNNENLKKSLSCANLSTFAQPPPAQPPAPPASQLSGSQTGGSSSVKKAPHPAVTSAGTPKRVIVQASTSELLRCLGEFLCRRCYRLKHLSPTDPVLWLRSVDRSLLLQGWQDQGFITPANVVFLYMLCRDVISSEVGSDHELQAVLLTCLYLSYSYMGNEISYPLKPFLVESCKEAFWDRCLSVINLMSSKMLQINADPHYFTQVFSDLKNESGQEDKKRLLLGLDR

SMILES	IC50 [1]	IC50 [2]	IC50 (HOS)	IC50 (CCRF-CEM)	IC50 (G-361)	IC50 (HCT-116)	IC50 (MCF7)	IC50 (K562)	IC50 [3]	IC50 (CDK9/cyclin T1)
CC(C)n1cnc2c(NCc3cc(Cl)ccc3O)nc(NCC(C)(C)O)nc21	0.435 µM	0.069 µM	4.4 µM	3.9 µM	4.3 µM	4 µM	2.7 µM	5.1 µM	0.019 µM	
CC(C)n1cnc2c(NCc3cc(Cl)ccc3O)nc(NC3CCC(N)CC3)nc21 (centres undefined)	0.16 µM	0.125 µM	2.2 µM	3.3 µM	2.4 µM	2.4 µM	1.8 µM	2.4 µM	0.025 µM	0.039 µM
CC[C@@H](Nc1nc(NCc2cc(F)ccc2O)c2ncn(C(C)C)c2n1)C(C)O (mixture of isomers)	0.18 µM	0.067 µM	2.4 µM	1.6 µM	1.9 µM	1.8 µM	1.8 µM	2.9 µM	0.0118 µM	0.1 µM
CC(C)n1cnc2c(NCc3ccccc3N)nc(NCC(C)(C)O)nc21	1.2 µM	0.74 µM	16.9 µM	12.6 µM	12.6 µM	12.9 µM	13.5 µM	34 µM	0.02 µM	1.24 µM
CC(C)n1cnc2c(NCc3cc(Cl)ccc3O)nc(N[C@@H](C)C(C)(C)O)nc21			1.8 µM	2.5 µM	1.2 µM	1.8 µM	1.4 µM	2 µM	0.0243 µM	
COc1ccc(CNc2nc(N3CCNCC3)nc3c2ncn3C(C)C)cc1			5.1 µM	10.8 µM	10.1 µM	11.5 µM	3.53 µM	5.3 µM	0.89 µM	
COc1cccc(CNc2nc(N3CCNCC3)nc3c2ncn3C(C)C)c1O			30.6 µM	27.5 µM	18.9 µM	22.5 µM	8.3 µM	14.2 µM	0.63 µM	
CC[C@H](CO)Nc1nc(NCc2cccc(OC)c2OC)c2ncn(C(C)C)c2n1			67.5 µM	38 µM	46.6 µM	29.5 µM	21 µM	40.1 µM	0.031 µM	
CC[C@H](CO)Nc1nc(NCc2cc(Cl)ccc2O)c2ncn(C(C)C)c2n1		0.15 µM	5 µM	3.7 µM	4.3 µM	5.4 µM	4.6 µM	3.2 µM	0.0094 µM	0.285 µM
CC(C)n1cnc2c(NCc3ccc(O)cc3)nc(N3CCNCC3)nc21			6.5 µM	13.4 µM	12.4 µM	9.3 µM	4.1 µM	9.3 µM	0.34 µM	
CC[C@H](CO)Nc1nc(NCc2cc(F)ccc2O)c2ncn(C(C)C)c2n1		0.24 µM	4.5 µM	3.9 µM	6.5 µM	4.8 µM	3.6 µM	4.1 µM	0.019 µM	0.106 µM
CC[C@@H](CO)Nc1nc(NCc2cccc(OC)c2O)c2ncn(C(C)C)c2n1			5.9 µM	10.7 µM	7.8 µM	8.7 µM	5.3 µM	15.4 µM	0.059 µM	
CC(C)n1cnc2c(NCc3cc(Cl)ccc3O)nc(NC3CCC(O)CC3)nc21 (centres undefined)	0.54 µM	0.55 µM	6.4 µM	3.2 µM	8.2 µM	13.2 µM	2.6 µM	2.4 µM	0.061 µM	0.91 µM
CC[C@H](CO)Nc1nc(NCc2ccc(N)cc2)c2ncn(C(C)C)c2n1			29.4 µM	22.6 µM	26 µM	23.8 µM	18.1 µM	71.5 µM		
CC(C)[C@H](Nc1nc(NCc2ccccc2N)c2ncn(C(C)C)c2n1)C(C)(C)O	0.29 µM	0.675 µM	42.7 µM	13.1 µM	18.7 µM	11.8 µM	12.8 µM	39.8 µM	0.07 µM	0.845 µM
CC(C)n1cnc2c(NCc3ccccc3N)nc(NCCC(C)(C)O)nc21		> 5 µM	100 µM	100 µM	100 µM	100 µM	100 µM	100 µM	0.79 µM	> 5 µM
CC[C@H](CO)Nc1nc(NCc2cccc(OC)c2O)c2ncn(C(C)C)c2n1			14.8 µM	16.6 µM	22 µM	12.3 µM	12.6 µM	54.8 µM	0.06 µM	
CC[C@H](CO)Nc1nc(NCc2ccccc2O)c2ncn(C(C)C)c2n1 [OLOMOUCINE II]			10.6 µM	7.4 µM	9.2 µM	4.1 µM	9.1 µM	23 µM		0.815 µM
CC[C@H](CO)Nc1nc(NCc2ccccc2)c2ncn(C(C)C)c2n1 [SELICICLIB]			24.3 µM	16.3 µM	22.4 µM	14.4 µM	12.3 µM	45.5 µM		
CC(C)CNc1nc(NCc2ccccc2O)c2ncn(C(C)C)c2n1		2.36 µM	23.9 µM	13.6 µM	15.7 µM	22.2 µM	14.1 µM	10.8 µM	0.22 µM	3.13 µM
CC(C)n1cnc2c(NCc3ccccc3O)nc(NCCC(C)(C)O)nc21		4.49 µM	45.5 µM	34.6 µM	52.2 µM	64.1 µM	65.9 µM	47.3 µM	0.26 µM	> 5 µM
COc1ccc(CNc2nc(N3CCN(C)CC3)nc3c2ncn3C(C)C)cc1			11.2 µM	13.1 µM	13.9 µM	13.4 µM	12 µM	11.9 µM	0.89 µM	
